Assay results from different studies.
Lines come from different studies, so protocols differ.
Target: Tyrosine-protein kinase Fgr (FGR, Homo sapiens, UniProt P09769)

SMILES	effect on	action	technique	concentration	measurement	value
COc1cc2ncnc(Nc3ccc(Oc4ccccc4)c(C)c3C)c2cc1OC	enzyme activity	inhibitor		1 µM	inhibition	93%
O=C(Nc1cnn(-c2csc(C(=O)NC3COC3)c2)c1)Nc1c(F)cccc1Cl	enzyme activity	inhibitor		5 µM	remaining activity	95.5%
O=C(Nc1cccnn1)N1CCC(=Cc2cccc(Oc3ccc(C(F)(F)F)cn3)c2)CC1	cell-free assay		competition with immobilised ligand	1 µM	remaining binding	63%
Cn1c2c(Cl)c(Cl)ccc2c2cn[nH]c(=O)c21	thermal stability		DSF	10 µM	ΔTm	-0.1 °C
O=C(Nc1cccnn1)N1CC(C/C=C/c2cncc(Oc3ccc(C(F)(F)F)cn3)n2)C1	cell-free assay		competition with immobilised ligand	1 µM	remaining binding	100%
Cc1ccc(NC(=O)c2ccc(C)c(C(F)(F)F)c2)cc1C#Cc1nn(C2CCC(O)CC2)c2ncnc(N)c12 (stereo not shown)	cell-free assay			10 µM	remaining signal	2%
Cn1c2c(c3ccc(Cl)c(Cl)c31)C(C#N)C1(CCOCC1)NC2=O (stereo not shown)	thermal stability		DSF	10 µM	ΔTm	0 °C
O=C(N1CCS(=O)(=O)CC1)N1C[C@H](c2ccc(OC(F)(F)F)cc2)C[C@H](c2nc(C3CC3)no2)C1	cell-free assay		competition with immobilised ligand	1 µM	remaining binding	100%
Nc1ncnc2occ(-c3ccc(NC(=O)Nc4cc(C(F)(F)F)ccc4F)cc3)c12	cell-free assay	inhibitor		20 µM	remaining signal	5.2%
NS(=O)(=O)c1cc(NC(=O)Cc2ccccc2)ccc1Oc1cccc(Cl)c1	cell-free assay		competition with immobilised ligand	1 µM	remaining binding	100%
Cc1ccc(C(=O)NCc2ccsc2)cc1C#Cc1cn(C(C)C)c2ncnc(N)c12	enzyme activity	inhibitor		1 µM	activity vs control	2%
CCN(CC)CCNC(=O)c1c(C)[nH]c(/C=C2\C(=O)Nc3ccc(F)cc32)c1C	enzyme activity	inhibitor		0.3 µM	inhibition	77%
O=C1CCc2cc(Nc3cc(OC4CCOCC4)c([N+](=O)[O-])cc3Cl)ccc2N1	cell-free assay		competition with immobilised ligand	1 µM	remaining binding	100%
O=C1Nc2ccc(Cl)cc2C1=Cc1cc(Cl)c(O)c(Cl)c1	cell-free assay			0.5 µM	remaining signal	84.8%
CCN1CCC2(CC1)NC(=O)c1c(c3ccc(Cl)c(Cl)c3n1C)C2C#N (racemic)	thermal stability		DSF	10 µM	ΔTm	-0.1 °C
Cc1cnc(NC2CCOCC2)nc1-n1cnc(C(=O)NC(CN)c2cc(F)cc(Cl)c2)c1 (stereo not shown)	enzyme activity	inhibitor	radiometric	1 µM	remaining activity	97%
Cc1ccc(C(=O)Nc2ccc(CN3CCN(C)CC3)c(C(F)(F)F)c2)cc1C#Cc1cnc2cccnn12	enzyme activity			23.5 nM	remaining activity	10%
Cn1c2c(Cl)c(Cl)ccc2c2cc[nH]c(=O)c21	thermal stability		DSF	10 µM	ΔTm	-0.4 °C
CC(C)(O)[C@H]1CC[C@H](Nc2ccc3ncc(-c4cccc(C(F)(F)F)c4)n3n2)CC1	enzyme activity	inhibitor		1 µM	remaining activity	36.8%
Cc1cc(NC(=O)c2cccc3cc(-c4cccc5[nH]nc(N)c45)ccc23)ccc1F	enzyme activity	inhibitor		0.1 µM	activity vs control	110%
O=S(=O)(NC1CCC(c2cc(F)ccc2F)(S(=O)(=O)c2ccc(Cl)cc2)CC1)C(F)(F)F (stereo not shown)	cell-free assay		competition with immobilised ligand	1 µM	remaining binding	99%
CNC(=O)c1cc(Oc2ccc(NC(=O)Nc3ccc(Cl)c(C(F)(F)F)c3)cc2)ccn1	enzyme activity	inhibitor		10 µM	inhibition	39%
COc1cc(-c2cn(C3CCc4c(F)cccc4N(CC(F)(F)F)C3=O)nn2)ccc1-n1cnc(C)c1 (stereo not shown)	cell-free assay		competition with immobilised ligand	1 µM	remaining binding	100%
Cc1ccc(Nc2nccc(N(C)c3ccc4c(C)n(C)nc4c3)n2)cc1S(N)(=O)=O	cell-free assay			0.5 µM	remaining signal	35.8%
CCC1(CC)NC(=O)c2c(c3ccc(Cl)c(Cl)c3n2C)C1C#N (stereo not shown)	thermal stability		DSF	10 µM	ΔTm	0 °C
CC(C)(C)c1nc2c(s1)c1nc(N)ncc1c1ccc(NS(=O)(=O)c3c(F)cccc3F)c(F)c12	enzyme activity	inhibitor	radiometric	1 µM	remaining activity	91%
CN(c1ccnc(CNc2nc(Nc3ccc4c(c3)CC(=O)N4)ncc2C(F)(F)F)n1)S(C)(=O)=O	cell-free assay		competition with immobilised ligand	1 µM	remaining binding	58%
CC/C(=N\NC(=O)NCc1cccc(O)c1)c1ccc(O)c(C)c1O	enzyme activity	inhibitor		0.1 µM	inhibition	1.1%
